# Data from ChEMBL document CHEMBL1255284, “Aspergillus section Fumigati: antifungal susceptibility patterns and sequence-based identification” (2008).
# Numbered stars: 1 amine (or outer) side, 2 acyl side, 3 side chain; on linkers, the order of the positions; unused ones are H or OH. Bridge positions count the residues as written; N and C are the ends. Square brackets hold non-standard residues; d marks the D form. Peptide text beside a SMILES is read from it. * marks the point of attachment. hTyr(3S-OH,4S-OH,3'-OSO3H) = N[C@H](C(=O)O)[C@H](O)[C@@H](O)c1ccc(O)c(OS(=O)(=O)O)c1; Orn(4R-OH,5R-OH) = O=C([C@H](C[C@@H](O)[C@@H](O)N[*:3])N[*:1])[*:2]; Pro(3S-OH,4S-Me) = C[C@H]1CN[C@H](C(=O)O)[C@H]1O; X1 = CCCCCOc1ccc(-c2cc(-c3ccc(C(=O)*)cc3)no2)cc1; Gln(3R-OH) = NC(=O)C[C@@H](O)[C@H](N)C(=O)O; Hyp = O=C(O)[C@@H]1C[C@@H](O)CN1
# Key:
# Aspergillus lentulus [1] = assay: Antimicrobial activity against Aspergillus lentulus isolate CNM-CM-3364 obtained from bronchoalveolar lavage fluid of patient after 48 hrs by broth microdilution method; assay type: functional; conditions: isolate CNM-CM-3364, Lung
# Outline: (§1)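 CLSI M38-A broth microdilution with modifications: RPMI 1640 with L-glutamine, 2% glucose, buffered to pH 7 with 0.165 M MOPS. Inoculum of 1 × 10^5 to 5 × 10^5 CFU/ml from 3- to 5-day-old cultures. Incubated 35°C, 48 h, humid. Visual reading with a mirror. MIC is complete growth inhibition; echinocandin MEC is hyphal morphological alteration. Azoles 8 to 0.015 μg/ml; others 16 to 0.03 μg/ml.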
# [2] = tested on: Neosartorya pseudofischeri; assay: Antimicrobial activity against Neosartorya pseudofischeri isolate CNM-CM-2270 obtained from sputum of patient after 48 hrs by broth microdilution method; assay type: functional; conditions: Aspergillus thermomutatus, isolate CNM-CM-2270, 48 h
# Outline: (§2)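 CLSI M38-A broth microdilution with modifications: RPMI 1640 with L-glutamine, MOPS-buffered to pH 7, plus 2% glucose. Inoculum 1 × 10^5 to 5 × 10^5 CFU/ml from 3–5-day cultures. Incubated at 35°C for 48 h, humid. Read visually with a mirror. MIC = complete growth inhibition; echinocandin MEC = altered hyphal morphology. QC strain A. fumigatus ATCC 2004305.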
# Neosartorya hiratsukae [3] = assay: Antimicrobial activity against Neosartorya hiratsukae isolate CNM-CM-3740 obtained from oropharyngeal exudate of patient after 48 hrs by broth microdilution method; assay type: functional; conditions: Aspergillus hiratsukae, isolate CNM-CM-3740, 48 h; outline: as §1
# Neosartorya hiratsukae [4] = assay: Antimicrobial activity against Neosartorya hiratsukae isolate CNM-CM-3303 obtained from skin of patient after 48 hrs by broth microdilution method; assay type: functional; conditions: Aspergillus hiratsukae, isolate CNM-CM-3303, 48 h; outline: as §1
# Aspergillus viridinutans [5] = assay: Antimicrobial activity against Aspergillus viridinutans isolate CNM-CM-3147 obtained from oropharyngeal exudate of patient after 48 hrs by broth microdilution method; assay type: functional; conditions: isolate CNM-CM-3147, 48 h; outline: as §1
# [6] = tested on: Aspergillus fumigatiaffinis; assay: Antimicrobial activity against Aspergillus fumigatiaffinis isolate CNM-CM-3227 obtained from bronchoalveolar lavage fluid of patient after 48 hrs by broth microdilution method; conditions: isolate CNM-CM-3227, Lung
# [7] = tested on: Aspergillus fumigatiaffinis; assay: Antimicrobial activity against Aspergillus fumigatiaffinis isolate CNM-CM-2280 obtained from sputum of patient after 48 hrs by broth microdilution method; conditions: isolate CNM-CM-2280, 48 h
# Aspergillus lentulus [8] = assay: Antimicrobial activity against Aspergillus lentulus isolate CNM-CM-3134 obtained from sputum of patient after 48 hrs by broth microdilution method; assay type: functional; conditions: isolate CNM-CM-3134, 48 h; outline: as §1
# Aspergillus viridinutans [9] = assay: Antimicrobial activity against Aspergillus viridinutans isolate CNM-CM-4518 obtained from nail of patient after 48 hrs by broth microdilution method; assay type: functional; conditions: isolate CNM-CM-4518, 48 h; outline: as §1
# Aspergillus lentulus [10] = assay: Antimicrobial activity against Aspergillus lentulus isolate CNM-CM-4330 obtained from sputum of patient after 48 hrs by broth microdilution method; assay type: functional; conditions: isolate CNM-CM-4330, 48 h; outline: as §1
# Aspergillus lentulus [11] = assay: Antimicrobial activity against Aspergillus lentulus isolate CNM-CM-3537 obtained from sputum of patient after 48 hrs by broth microdilution method; assay type: functional; conditions: isolate CNM-CM-3537, 48 h; outline: as §1
# Aspergillus lentulus [12] = assay: Antimicrobial activity against Aspergillus lentulus isolate CNM-CM-4428 obtained from skin of patient after 48 hrs by broth microdilution method; assay type: functional; conditions: isolate CNM-CM-4428, 48 h; outline: as §1
# [13] = tested on: Neosartorya pseudofischeri; assay: Antimicrobial activity against Neosartorya pseudofischeri isolate CNM-CM-3769 obtained from sputum of patient after 48 hrs by broth microdilution method; assay type: functional; conditions: Aspergillus thermomutatus; outline: as §2
# [14] = tested on: Neosartorya pseudofischeri; assay: Antimicrobial activity against Neosartorya pseudofischeri isolate CNM-CM-3914 obtained from nail of patient after 48 hrs by broth microdilution method; assay type: functional; conditions: Aspergillus thermomutatus, isolate CNM-CM-3914, 48 h; outline: as §2
# Aspergillus lentulus [15] = assay: Antimicrobial activity against Aspergillus lentulus isolate CNM-CM-3538 obtained from sputum of patient after 48 hrs by broth microdilution method; assay type: functional; conditions: isolate CNM-CM-3538, 48 h; outline: as §1
# Neosartorya hiratsukae [16] = assay: Antimicrobial activity against Neosartorya hiratsukae isolate CNM-CM-4328 obtained from cornea of patient after 48 hrs by broth microdilution method; assay type: functional; conditions: Aspergillus hiratsukae, isolate CNM-CM-4328, Cornea; outline: as §1
# Aspergillus lentulus [17] = assay: Antimicrobial activity against Aspergillus lentulus isolate CNM-CM-4370 obtained from sputum of patient after 48 hrs by broth microdilution method; assay type: functional; conditions: isolate CNM-CM-4370, 48 h; outline: as §1
# Aspergillus lentulus [18] = assay: Antimicrobial activity against Aspergillus lentulus isolate CNM-CM-4387 obtained from sputum of patient after 48 hrs by broth microdilution method; assay type: functional; conditions: isolate CNM-CM-4387, 48 h; outline: as §1
# Neosartorya hiratsukae [19] = assay: Antimicrobial activity against Neosartorya hiratsukae isolate CNM-CM-3764 obtained from oropharyngeal exudate of patient after 48 hrs by broth microdilution method; assay type: functional; conditions: Aspergillus hiratsukae, isolate CNM-CM-3764, 48 h; outline: as §1
# [20] = tested on: Aspergillus fumisynnematus; assay: Antimicrobial activity against Aspergillus fumisynnematus isolate CNM-CM-4063 obtained from bronchoalveolar aspirate of patient after 48 hrs by broth microdilution method; assay type: functional; conditions: isolate CNM-CM-4063, Lung; outline: as §1
# Aspergillus lentulus [21] = assay: Antimicrobial activity against Aspergillus lentulus isolate CNM-CM-4420 obtained from nail of patient after 48 hrs by broth microdilution method; assay type: functional; conditions: isolate CNM-CM-4420, 48 h; outline: as §1
# Aspergillus lentulus [22] = assay: Antimicrobial activity against Aspergillus lentulus isolate CNM-CM-1290 obtained from sputum of patient after 48 hrs by broth microdilution method; assay type: functional; conditions: isolate CNM-CM-1290, 48 h; outline: as §1
# Aspergillus fumigatus = assay: Antimicrobial activity against Aspergillus fumigatus ATCC 2004305 after 48 hrs by broth microdilution method; assay type: functional; conditions: ATCC 2004305, 48 h
# Aspergillus lentulus [23] = assay: Antimicrobial activity against Aspergillus lentulus isolate CNM-CM-3583 obtained from sputum of patient after 48 hrs by broth microdilution method; assay type: functional; conditions: isolate CNM-CM-3583, 48 h; outline: as §1
# Aspergillus lentulus [24] = assay: Antimicrobial activity against Aspergillus lentulus isolate CNM-CM-4426 obtained from sputum of patient after 48 hrs by broth microdilution method; assay type: functional; conditions: isolate CNM-CM-4426, 48 h; outline: as §1
# [25] = tested on: Neosartorya pseudofischeri; assay: Antimicrobial activity against Neosartorya pseudofischeri isolate CNM-CM-4060 obtained from sputum of patient after 48 hrs by broth microdilution method; assay type: functional; conditions: Aspergillus thermomutatus; outline: as §2
# Neosartorya hiratsukae [26] = assay: Antimicrobial activity against Neosartorya hiratsukae isolate CNM-CM-3305 obtained from skin of patient after 48 hrs by broth microdilution method; assay type: functional; conditions: Aspergillus hiratsukae, isolate CNM-CM-3305, 48 h; outline: as §1
# Aspergillus lentulus [27] = assay: Antimicrobial activity against Aspergillus lentulus isolate CNM-CM-3599 obtained from sputum of patient after 48 hrs by broth microdilution method; assay type: functional; conditions: isolate CNM-CM-3599, 48 h; outline: as §1
# Aspergillus lentulus [28] = assay: Antimicrobial activity against Aspergillus lentulus isolate CNM-CM-4415 obtained from sputum of patient after 48 hrs by broth microdilution method; assay type: functional; conditions: isolate CNM-CM-4415, 48 h; outline: as §1
compound,measurement,setting,value
CCC(C)n1ncn(-c2ccc(N3CCN(c4ccc(OCC5COC(Cn6cncn6)(c6ccc(Cl)cc6Cl)O5)cc4)CC3)cc2)c1=O (stereo not drawn) [ITRACONAZOLE],MIC,Aspergillus lentulus [1],8 µg/mL
same,MIC,[2],8 µg/mL
same,MIC,Neosartorya hiratsukae [3],0.16 µg/mL
same,MIC,Neosartorya hiratsukae [4],0.12 µg/mL
same,MIC,Aspergillus viridinutans [5],14.4 µg/mL
same,MIC,[6],8 µg/mL
same,MIC,[7],6.66 µg/mL
same,MIC,Aspergillus lentulus [8],10.2 µg/mL
same,MIC,Aspergillus viridinutans [9],16 µg/mL
same,MIC,Aspergillus lentulus [10],6 µg/mL
same,MIC,Aspergillus lentulus [11],8.25 µg/mL
same,MIC,Aspergillus lentulus [12],7 µg/mL
same,MIC,[13],8 µg/mL
same,MIC,[14],16 µg/mL
same,MIC,Aspergillus lentulus [15],8.25 µg/mL
same,MIC,Neosartorya hiratsukae [16],0.25 µg/mL
same,MIC,Aspergillus lentulus [17],8 µg/mL
same,MIC,Aspergillus lentulus [18],8 µg/mL
same,MIC,Neosartorya hiratsukae [19],0.33 µg/mL
same,MIC,[20],0.25 µg/mL
same,MIC,Aspergillus lentulus [21],8 µg/mL
same,MIC,Aspergillus lentulus [22],9.25 µg/mL
same,MIC,Aspergillus fumigatus,0.125 µg/mL
same,MIC,Aspergillus lentulus [23],0.43 µg/mL
same,MIC,Aspergillus lentulus [24],6.66 µg/mL
same,MIC,[25],11 µg/mL
same,MIC,Neosartorya hiratsukae [26],0.185 µg/mL
same,MIC,Aspergillus lentulus [27],0.5 µg/mL
same,MIC,Aspergillus lentulus [28],16 µg/mL
"CCCCCOc1ccc(-c2cc(-c3ccc(C(=O)N[C@H]4C[C@@H](O)[C@@H](O)NC(=O)[C@@H]5[C@@H](O)[C@@H](C)CN5C(=O)[C@H]([C@H](O)CC(N)=O)NC(=O)[C@H]([C@H](O)[C@@H](O)c5ccc(O)c(OS(=O)(=O)O)c5)NC(=O)[C@@H]5C[C@@H](O)CN5C(=O)[C@H]([C@@H](C)O)NC4=O)cc3)no2)cc1 [MICAFUNGIN] (X1-[Orn(4R-OH,5R-OH)]T[Hyp][hTyr(3S-OH,4S-OH,3'-OSO3H)][Gln(3R-OH)][Pro(3S-OH,4S-Me)]; lactam 1-C)",minimal effective concentration,Aspergillus lentulus [1]; read-out: MEC,0.03 µg/mL
same,minimal effective concentration,[2]; read-out: MEC,0.26 µg/mL
same,minimal effective concentration,Neosartorya hiratsukae [3]; read-out: MEC,0.03 µg/mL
same,minimal effective concentration,Neosartorya hiratsukae [4]; read-out: MEC,0.03 µg/mL
same,minimal effective concentration,Aspergillus viridinutans [5]; read-out: MEC,0.2 µg/mL
same,minimal effective concentration,[6]; read-out: MEC,0.08 µg/mL
same,minimal effective concentration,[7]; read-out: MEC,0.04 µg/mL
same,minimal effective concentration,Aspergillus lentulus [8]; read-out: MEC,0.07 µg/mL
same,minimal effective concentration,Aspergillus viridinutans [9]; read-out: MEC,0.03 µg/mL
same,minimal effective concentration,Aspergillus lentulus [10]; read-out: MEC,0.03 µg/mL
same,minimal effective concentration,Aspergillus lentulus [11]; read-out: MEC,0.04 µg/mL
same,minimal effective concentration,Aspergillus lentulus [12]; read-out: MEC,0.03 µg/mL
same,minimal effective concentration,[13]; read-out: MEC,0.06 µg/mL
same,minimal effective concentration,[14]; read-out: MEC,0.03 µg/mL
same,minimal effective concentration,Aspergillus lentulus [15]; read-out: MEC,0.1 µg/mL
same,minimal effective concentration,Neosartorya hiratsukae [16]; read-out: MEC,0.03 µg/mL
same,minimal effective concentration,Aspergillus lentulus [17]; read-out: MEC,0.03 µg/mL
same,minimal effective concentration,Aspergillus lentulus [18]; read-out: MEC,0.03 µg/mL
same,minimal effective concentration,Neosartorya hiratsukae [19]; read-out: MEC,0.04 µg/mL
same,minimal effective concentration,[20]; read-out: MEC,0.03 µg/mL
same,minimal effective concentration,Aspergillus lentulus [21]; read-out: MEC,0.03 µg/mL
same,minimal effective concentration,Aspergillus lentulus [22]; read-out: MEC,0.05 µg/mL
same,minimal effective concentration,Aspergillus fumigatus; read-out: MEC,0.03 µg/mL
same,minimal effective concentration,Aspergillus lentulus [23]; read-out: MEC,0.03 µg/mL
same,minimal effective concentration,Aspergillus lentulus [24]; read-out: MEC,0.03 µg/mL
same,minimal effective concentration,[25]; read-out: MEC,0.03 µg/mL
same,minimal effective concentration,Neosartorya hiratsukae [26]; read-out: MEC,0.14 µg/mL
same,minimal effective concentration,Aspergillus lentulus [27]; read-out: MEC,0.03 µg/mL
same,minimal effective concentration,Aspergillus lentulus [28]; read-out: MEC,0.03 µg/mL
